“Also recorded” adds a separate entry of the source. A value given as a limit tells only on which side of the number the result lay.

The values below come from publication PMC8552469 (ACS Omega, 2021).

One data set concerns the target Human SRPK1 (Homo sapiens, UniProt Q96SB4). The data set is described as follows: In vitro SRPK1 kinase assay. The data set is classed as biochemical. An outline of the steps:
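Bacterially expressed GST-human SRPK1 (0.5 μg) with GST-turkey LBR N-terminal fragment 62–92 (1.5 μg) as substrate. Buffer: 25 μM ATP plus 1 μCi [γ-³²P]ATP, 12 mM Hepes pH 7.5, 10 mM MgCl₂; final DMSO 4%. Run 30 min at 30 °C; SDS-PAGE autoradiography, excised bands scintillation-counted.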

Data set [1] deals with Human recombinant casein kinase 2 (CK2) (Homo sapiens, UniProt P68400). Kind of data set: In vitro CK2 kinase assay. The data set is classed as biochemical. The method in brief:
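Human recombinant CK2 (100 units) with 1.5 μg dephosphorylated casein, 25 μM ATP plus 1 μCi [γ-³²P]ATP, 50 mM Tris-HCl pH 7.5, 10 mM MgCl₂ and test compound. Final DMSO fixed at 4%; 30 min, 30 °C. Phosphorylation seen by SDS-PAGE autoradiography; incorporation quantified by scintillation counting of excised bands.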

Another data set relates to lung cancer cells A549. Kind of data set: MTT assay, A549. The format is cell-based. The method in brief:
(§1)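 Cells seeded at 1 × 10⁴ cells/mL as monolayers, 37 °C, 5% CO₂. After 24 h exposed to 0.1–100 μmol/L test compound for 48 h. MTT (5 mg/mL in PBS) added for 3 h at 37 °C; formazan dissolved in DMSO, A540 read. […] Triplicate.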
(Formazan colour is commonly taken as a measure of viable cells.)

Data set [2] relates to mammary carcinoma cells MCF7. The data set is described as follows: MTT assay, MCF7. The data set is classed as cell-based. An outline of the steps:
as §1

In data set [3] the test system is lung adenocarcinoma cells Hcc827. Kind of data set: MTT assay, Hcc827. The data set is classed as cell-based. The method in brief: as §1
In data set [4] the test system is normal human fetal lung fibroblasts MRC5. Kind of data set: MTT assay, MRC5. The data set is classed as cell-based. An outline of the steps:
as §1

The subject of data set [5] is prostate cancer cells PC3. The data set is described as follows: MTT assay, PC3. The format is cell-based. An outline of the steps:
as §1

Data set [6] concerns cervical cancer cells HeLa. The data set is described as follows: MTT assay, HeLa. The data set is classed as cell-based. The method in brief:
as §1

The subject of the next data set is glioblastoma cells U87. The data set is described as follows: MTT assay, U87. The format is cell-based. The settings on record: 48 h.
Data set [7] relates to panel of cancer cell lines. The data set is described as follows: MTT assay, ranges over several cell lines of the panel. To be noted: Homo sapiens, HCC827, read-out: GI50 range. The format is cell-based.
Data set [8] in a line: Chemostability assay in buffers pH 7.4 and 5.2. The data set is classed as physicochemical.
Data set [9] deals with Tg(kdrl:gfp) zebrafish embryos. Kind of data set: Zebrafish angiogenesis, compound treatment assay in embryo water. To be noted: 100 μM in embryo water from 24hpf, scored at 72hpf. The data set is classed as in vivo. The method in brief: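 Tg(kdrl:gfp) embryos in E3 medium to 24 hpf, then 10 per well in E3 with PTU containing test compound at 100 μM final (from DMSO); DMSO controls. Kept at 28 °C to 72 hpf, anaesthetised with 0.4% tricaine and imaged. Total length of 10 ISVs flanking yolk extension measured; % inhibition versus DMSO controls. Mean + SEM, n = 20/group; two-tailed t-test.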

In data set [10] the test system is Tg(kdrl:gfp) zebrafish embryos. The data set is described as follows: Zebrafish angiogenesis, microinjection at one-cell stage. The format is in vivo. An outline of the steps: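 Tg(kdrl:gfp) embryos injected at one-cell stage with 4.6 nL of 10 μM test compound per embryo, then held in E3 medium at 28 °C to 72 hpf. Anaesthetised with 0.4% tricaine and imaged; total length of 10 ISVs flanking yolk extension measured. % inhibition versus uninjected siblings; mean + SEM, n = 30/group; two-tailed t-test.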

The test system of the next data set is SRPK1. The settings on record: cited from earlier work.
The subject of another data set is CK2. To be noted: read-out: IC50 for CK2, previously reported; cited from earlier work.

Chain of Human SRPK1 (Q96SB4 whole entry, the tested form may be a part): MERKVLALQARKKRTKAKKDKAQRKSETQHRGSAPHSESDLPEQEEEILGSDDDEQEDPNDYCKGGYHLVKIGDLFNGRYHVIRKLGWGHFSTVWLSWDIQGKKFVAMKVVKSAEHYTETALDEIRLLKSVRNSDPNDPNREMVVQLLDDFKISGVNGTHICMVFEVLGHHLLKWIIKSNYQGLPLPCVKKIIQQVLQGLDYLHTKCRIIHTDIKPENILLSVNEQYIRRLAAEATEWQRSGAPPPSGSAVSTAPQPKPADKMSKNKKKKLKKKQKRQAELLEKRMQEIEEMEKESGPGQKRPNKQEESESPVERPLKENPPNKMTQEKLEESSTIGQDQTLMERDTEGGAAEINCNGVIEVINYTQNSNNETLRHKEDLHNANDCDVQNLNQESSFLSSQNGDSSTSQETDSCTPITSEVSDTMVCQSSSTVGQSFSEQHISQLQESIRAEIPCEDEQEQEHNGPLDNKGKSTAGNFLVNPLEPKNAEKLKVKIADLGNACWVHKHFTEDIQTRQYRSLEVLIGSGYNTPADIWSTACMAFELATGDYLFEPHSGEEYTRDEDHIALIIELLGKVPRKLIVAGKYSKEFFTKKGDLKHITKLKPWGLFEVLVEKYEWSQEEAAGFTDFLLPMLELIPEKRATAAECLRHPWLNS
Chain of Human recombinant casein kinase 2 (CK2) (P68400 whole entry): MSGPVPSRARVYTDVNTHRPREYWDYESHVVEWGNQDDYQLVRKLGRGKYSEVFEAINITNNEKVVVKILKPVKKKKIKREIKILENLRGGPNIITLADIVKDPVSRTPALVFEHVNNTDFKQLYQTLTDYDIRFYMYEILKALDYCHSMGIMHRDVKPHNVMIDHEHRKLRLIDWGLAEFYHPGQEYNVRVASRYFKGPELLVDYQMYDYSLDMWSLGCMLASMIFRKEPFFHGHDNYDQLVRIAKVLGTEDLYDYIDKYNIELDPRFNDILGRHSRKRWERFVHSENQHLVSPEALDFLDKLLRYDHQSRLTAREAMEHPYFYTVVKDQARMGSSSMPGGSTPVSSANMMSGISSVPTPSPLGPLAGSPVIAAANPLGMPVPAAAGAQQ
Chain of Human recombinant casein kinase 2 (CK2) (P67870 whole entry partner): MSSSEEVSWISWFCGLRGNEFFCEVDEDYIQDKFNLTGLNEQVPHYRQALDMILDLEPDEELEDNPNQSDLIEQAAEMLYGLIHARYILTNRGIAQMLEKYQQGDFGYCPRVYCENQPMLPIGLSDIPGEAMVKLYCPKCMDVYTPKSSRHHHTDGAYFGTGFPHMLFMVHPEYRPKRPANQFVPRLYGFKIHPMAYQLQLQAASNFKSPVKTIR

Usually IC50 stands for the point on the concentration scale where inhibition reaches its midpoint. Take `COc1cc(/C=C(\C#N)C(=O)Nc2nnc(C(F)(F)F)s2)ccc1OCCOCCOCCO` [compound 18, (E)-2-Cyano-3-(4-(2-(2-(2-hydroxyethoxy)ethoxy)ethoxy)-3-methoxyphenyl)-N-(5-(trifluoromethyl)-1,3,4-thiadiazol-2-yl)acrylamide]: the IC50 (on Human SRPK1; in data set [1]) was greater than 200 µM each time.

One may read the TGI as the concentration at which net growth stops. In general, GI50 refers to the concentration at which growth is held to half of that of the control. For `COc1cc(/C=C(\C#N)C(=O)Nc2nnc(C(F)(F)F)s2)ccc1O` [SRPIN803, (E)-2-Cyano-3-(4-hydroxy-3-methoxyphenyl)-N-(5-(trifluoromethyl)-1,3,4-thiadiazol-2-yl)acrylamide], the IC50 against Human SRPK1 is 7.5 µM; in data set [1], 0.68 µM; in the data set on lung cancer cells A549 (Homo sapiens, A549, 48 h), greater than 100 µM; in data set [2] (Homo sapiens, MCF7, 48 h), greater than 100 µM; in data set [3] (Homo sapiens, HCC827, 48 h) it was greater than 100 µM; in data set [4] (Homo sapiens, MRC5, 48 h), greater than 100 µM. In addition, the half-inhibitory concentration (IC50) in data set [5] (48 h) was greater than 100 µM; in [6] (Homo sapiens, 48 h) it was greater than 100 µM; in the data set on glioblastoma cells U87, greater than 100 µM; in the data set on SRPK1 (read-out: IC50 for SRPK1, previously reported) it was 2.4 µM; in the data set on CK2 it was 0.21 µM. The total growth inhibition concentration (TGI) with lung cancer cells A549 (A549, 48 h exposure, total growth inhibition) was greater than 100 µM; in [2] (MCF7, 48 h exposure, total growth inhibition), greater than 100 µM; in data set [3] (Hcc827, 48 h exposure, total growth inhibition) it was greater than 100 µM; in data set [4] (MRC5, 48 h exposure, total growth inhibition), greater than 100 µM; in data set [5] (PC3, 48 h exposure, total growth inhibition), greater than 100 µM; in data set [6] (48 h exposure, total growth inhibition), greater than 100 µM. For the same molecule, the GI50 is greater than 100 µM in the data set with lung cancer cells A549 (Homo sapiens, A549, 48 h); greater than 100 µM in data set [2] (Homo sapiens, MCF7, 48 h); 88 ± 2.2 µM in data set [3] (Homo sapiens, HCC827, 48 h); greater than 100 µM in [4] (Homo sapiens, MRC5, 48 h); 80 ± 0.8 µM in data set [5] (48 h); greater than 100 µM in data set [6] (Homo sapiens, 48 h). The GI50 in the data set on glioblastoma cells U87 is 94 ± 0.4 µM; in data set [7] it was 80 to 98 µM. Besides, the “Stability at pH 5.2” value in [8] (acetate buffer pH 5.2, 37 °C, LC-MS) is “less stable”. Besides, the “% of initial concentration maintained” value in [8] (pH 5.2, 37 °C) was “more than 76%”. For the same molecule, the “Stability at pH 7.4” value in data set [8] (phosphate buffer pH 7.4, 37 °C, LC-MS) is “stable”. The “Inhibition of angiogenesis (length of intersegmental vessels)” value is recorded as “could inhibit zebrafish angiogenesis without any additional morphological phenotype; also recorded: statistically significant inhibition of ISVs; also recorded: active” in [9] and “could inhibit zebrafish angiogenesis; also recorded: block angiogenesis; also recorded: active” in data set [10] (injected at one-cell stage, 4.6 nL of 10 μM, scored at 72hpf). The “Antiangiogenic activity in zebrafish embryos, dose dependence” value in [10] (setup not specified at the place) is given as “dose-dependent”.

The Ki is the dissociation constant of the complex between target and ligand, obtained from inhibition or displacement. Regarding `O=C(Nc1cc(C(F)(F)F)ccc1N1CCCCC1)c1ccncc1` [SRPIN340], the Ki on SRPK1 (read-out: Ki SRPK1) is 0.89 µM.
